# From PubChem BioAssay
# This is a sample that favours compounds with a hit; in the whole collection about 1.4% have one here.
# Calpain2 inh = calpain II (pig) inhibition; AID 1236; inhibition, % at 16 µM; purified calpain II, fluorogenic peptide substrate, 30 min; 220,000 tested, 0.37% active;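 active means inhibition above about 50%, limit read from the data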
# hK5 inh = kallikrein 5 (human) inhibition | recombinant hK5, fluorogenic AMC substrate cleavage | inhibition, % at 5 µM | 210,000 tested, 0.59% active | AID 873;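 active means inhibition of 40% or more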;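 further: 0% = enzyme controls without compound and 100% = no-enzyme blanks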
# Target sequence (Q9Y337 67-293 limits assumed): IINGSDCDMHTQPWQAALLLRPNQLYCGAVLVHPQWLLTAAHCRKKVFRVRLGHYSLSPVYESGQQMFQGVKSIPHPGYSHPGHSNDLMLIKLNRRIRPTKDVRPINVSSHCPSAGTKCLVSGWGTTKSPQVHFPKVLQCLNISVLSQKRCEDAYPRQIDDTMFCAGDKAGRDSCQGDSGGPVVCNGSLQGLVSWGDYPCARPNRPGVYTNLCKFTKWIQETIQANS
# FXIIa inh 1536 = factor XIIa (human) inhibition | purified FXIIa, Boc-QGR-AMC fluorogenic substrate, 2 h | inhibition, % at 5 µM | 220,000 tested, 0.3% active | AID 800; in the data active means inhibition above about 40%;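 further: 0% = enzyme with no compound and 100% = blank without enzyme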
# thrombin 1536 = inhibitors of human thrombin | P00734 | alpha-thrombin, Boc-VPR-AMC fluorogenic substrate cleavage | inhibition, % at 5 µM | 220,000 tested, 0.26% active | AID 1046;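 active means inhibition at or above 40%; inactive means inhibition below 40%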;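 further: 0% = enzyme with no compound and 100% = wells without enzyme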
#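 Material: human alpha-thrombin protein. Incubation: reaction at ambient temperature. Technique: fluorescence of released AMC, ex 355 nm, em 460 nm. Control set: no-compound enzyme wells and no-enzyme blanks. Also added: Boc-VPR-AMC substrate, 15 µM final. Buffer or medium: pH 7.5 Tris (50 mM) with NaCl 150 mM, Tween 20 0.05%.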
# FXIa inh = factor XIa (human) inhibition; P03951; purified FXIa, Boc-Glu-Ala-Arg-AMC fluorogenic substrate; inhibition, % at 5 µM; 220,000 tested, 0.14% active;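 active means inhibition of at least 40%; inactive means inhibition below 40%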;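 further: fluorescence of freed AMC excited at 355 nm; 0% = enzyme without compound and 100% = no enzyme blank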
# Furin inh = blocks human furin protease activity. P09958. 220,000 tested, 0.061% active. inhibition, % at 20 µM or 30 µM. purified furin, fluorogenic substrate cleavage; in the data active means inhibition above about 25%
# * = called active by the depositor; . = no result shown.
SMILES,Calpain2 inh,hK5 inh,FXIIa inh 1536,thrombin 1536,FXIa inh,Furin inh
C=CCC1(CC=C)CCCN1C(=O)CC1C(=O)NCCN1Cc1ccc(OC)c(OC)c1 (stereo unspecified),-9,1,1,-11,-4,-11
CCCn1cc(C(=O)OCC)c(=O)c2cc(F)c(F)cc21,11,23,31,4,65*,-5
CCOC(=O)C(C)c1ccc2cc(OC)ccc2c1 (stereo unspecified),-20,-8,7,-4,-4,-19
CCCOP(=O)(OCCC)C1(Nc2ccc(C)cc2)CCCCC1,4,2,20,9,-27,26*
O=C1CC(c2ccccc2)n2ncnc2N1 (stereo unspecified),5,-7,13,0,-8,-25
Cc1c(C#N)c(O)n(CCO)c(=O)c1N=Nc1ccccc1,-24,5,7,-4,6,-5
COc1ccccc1CN(CC(=O)NCc1ccco1)C(=O)CNS(=O)(=O)c1ccc(C)cc1,-11,-5,21,56*,8,-13
O=C(NCc1ccccc1)NC(=O)c1ccncc1,0,40*,19,3,3,-13
Fc1cccc(Cl)c1CSc1ccc(-c2cccnc2)nn1,64*,-7,4,-11,-4,1
O=C(C1CCCN(S(=O)(=O)c2cccc3nsnc23)C1)N1CCCCCC1 (stereo unspecified),-7,.,6,-2,-3,-24
O=C(Nc1ccc(Cl)c(Cl)c1)Nc1nnc(-c2ccncc2)s1,102*,-14,1,-6,-1,-2
CCOC(=O)c1sc(NC(=O)CSC(=S)N2CCN(C)CC2)nc1C,20,37,33,14,44*,0
CCOc1ccc(NC(=O)CS(=O)(=O)c2cn(CC)c3ccccc23)cc1,24,-1,14,2,11,-34
O=C(OCCCC(=O)N1CCOCC1)c1ccccc1,20,42*,18,5,-3,-19
COc1ccc(/C=c2\s/c(=C\C(=O)C(C)(C)C)[nH]c2=O)cc1O,12,6,10,1,5,9
COc1ccc(CNc2nc3c(c(=O)n(Cc4ccc(F)cc4)c(=O)n3C)n2C)cc1,80*,-9,11,-6,0,-9
COc1c(Cl)cc(C(=O)Nc2ccccc2-c2ccccc2)cc1Cl,54*,31,13,3,-5,-13
CC(=O)Nc1cc(C(=O)OC(C(=O)c2ccccc2)c2ccccc2)ccc1C (stereo unspecified),66*,3,10,-3,-6,-14
O=C(Nc1ccccc1)N(CCN1CCOCC1)Cc1ccccc1F,22,-10,2,-8,-11,30*
Cc1nnc(NC(=O)c2c(F)c(F)c(F)c(F)c2F)s1,4,33,50*,17,11,-13
C=CCn1c(-c2ccc([N+](=O)[O-])cc2)n[nH]c1=S,2,-17,5,-12,2,2
CCOC(=O)Cn1cncc1-c1ccc([N+](=O)[O-])cc1,-3,-9,14,-1,14,-5
O=C(CCCOc1ccccc1)Nc1nncs1,1,-5,20,4,5,-22
COc1ccc(-c2nn(-c3ccccc3)cc2C2CC(c3cccs3)=NN2C(=O)CCC(=O)O)cc1 (stereo unspecified),-26,3,10,0,2,-21
O=[N+]([O-])c1cccc(S(=O)(=O)Nc2nc3ccccc3nc2Nc2cccc(S(=O)(=O)N3CCCCC3)c2)c1,82*,8,11,-4,7,-16
SMILES,Calpain2 inh,hK5 inh,FXIIa inh 1536,thrombin 1536,FXIa inh,Furin inh
CC[N+](C)(C)c1cccc(O)c1,-2,-11,10,0,7,-15
O=C(OCC(=O)c1ccc(Cl)s1)c1ccc2ccccc2n1,5,22,43*,33,14,-7
O=S(=O)(Cc1ccccc1)NCC1CCCN(Cc2ccc(F)c(F)c2)C1 (stereo unspecified),65*,-3,5,-2,-4,-27
O=C(CCCNC(=O)/C(=C/c1ccc(F)cc1)NC(=O)c1ccccc1)OCc1ccccc1,25,-3,-3,9,-9,-14
Cc1ccnc(SCc2cc(=O)c(OC(=O)c3ccc(Cl)c([N+](=O)[O-])c3)co2)n1,28,-19,6,-4,5,25*
CCC(C)(C)n1nnnc1C(c1cc2ccc(OC)cc2[nH]c1=O)N1CCN(C2CCCCC2)CC1 (stereo unspecified),-7,57*,-3,31,7,-5
O=C(CCC1CCCN(C(=O)C2(c3ccccc3)CC2)C1)N1CCN(c2ccccn2)CC1 (stereo unspecified),-29,0,9,96*,-4,-32
N#Cc1cccc(C#N)c1Oc1ccc(S(=O)(=O)Nc2ccccc2)cc1,24,1,7,0,1,-18
CC(=O)Nc1ccc2c(c1)nc(CCN1CCOCC1)n2C,-33,-18,3,-2,-3,-16
Cc1ccc(Oc2ccc(C(=O)NCc3ccncc3)cc2)cc1,50*,-5,-1,-11,-4,-18
CC1=CCC2C(=O)N(C(C)c3ccccc3)C(=O)C2C1 (stereo unspecified),-19,-6,13,1,64*,-13
CCc1ccc(CN(C)CC(=O)Nc2ccc3c(c2)CCC3)cc1,21,4,8,-5,-10,-19
Cc1cccc(CSc2nnc(NC(=O)c3ccco3)s2)c1,-15,-1,10,5,3,-19
CCCCC(=O)Nc1cc(C(=O)NCCc2ccccc2)ccc1Cl,19,63*,19,18,3,-12
CC(=O)n1nc(-c2ccc(C)cc2)nc1NCc1ccc(F)cc1,-19,-24,-7,94*,-9,-17
Cc1[nH][nH]c(=O)c1C(c1cc([N+](=O)[O-])ccc1O)c1c(C)[nH][nH]c1=O,29,57*,8,23,13,-8
Cc1cccc(Nc2nc(N)nc(CCl)n2)c1,6,33,19,49*,30,-2
O=C(c1noc2c1CCc1ccccc1-2)N1CCc2ccccc2C1,36,30,23,21,7,-13
Cc1ccc(C(=O)NNC(=O)C(C)Sc2nc(N)cc(N)n2)cc1 (stereo unspecified),25,2,3,-3,-7,-13
Cc1cc(C)c([N+](=O)[O-])cc1-c1ccc(/C=N/c2c(-c3ccco3)nc3ccccn23)o1,-461,4,-12,-6,-12,-24
Cc1ccc(C2=NC(C)(C)NC2=O)cc1,10,-12,-13,-2,-2,-24
CC(O)[C@H]1CNC(=O)C(=O)N1CCc1cccc2ccccc12 (stereo partly specified),15,-1,2,-3,0,-29
O=C(NC(=S)Nc1cccc2cccnc12)c1ccccc1,9,5,9,4,7,-28
Cn1c(NCc2ccccc2)nc2c1c(=O)n(Cc1ccccc1)c(=O)n2C,62*,3,18,5,7,-12
COc1cc(S(=O)(=O)N2CCCCCC2)ccc1Cl,-11,-12,-6,-1,-15,-17
